Assay results: ChEMBL document CHEMBL2176935, “Discovery and lead optimization of a novel series of CC chemokine receptor 1 (CCR1)-selective piperidine antagonists via parallel synthesis” (J Med Chem, 2012)
Converted amounts (≈) assume the structure as drawn.

Columns and labels:
[1] = Half life in mouse at 5.2 mg/kg, po; format: ADME, organism-based; set-up: dose 5.2 mg/kg, route oral; details: in vivo
[2] = target: Voltage-gated inwardly rectifying potassium channel KCNH2 (Homo sapiens, UniProt Q12809); assay: Inhibition of human ERG expressed in HEK293 cells assessed as reduction in peak tail current by whole cell patch clamp assay; format: cell-based
How it was run: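 Whole-cell patch clamp on HEK-293 cells stably expressing the hERG α subunit. Inhibition measured on peak tail current. Aqueous buffer at pH 7.4, room temperature, no protein present.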

[3] = target: C-C chemokine receptor type 5 (Homo sapiens, UniProt P51681); assay: Displacement of [125I]MIP-1beta from human CCR5 expressed in HT1080 cells by scintillation counting; format: cell-based, HT-1080
How it was run: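 SPA using membranes from HT1080 cells stably expressing RAGE-activated human CCR5, 10 μg protein per well, with PVT-WGA-PS beads. Compound 11-point 3-fold dilutions, 40 μM to 0.7 nM final. 125I-MIP-1β at 0.1 nM final. Incubated 4 h at room temperature, read on TopCount.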

[4] = target: C-C chemokine receptor type 2 (Homo sapiens, UniProt P41597); assay: Displacement of [125I]MCP1 from CCR2 in human THP1 cells; format: cell-based, THP-1
Cytochrome P450 2C19 = Cytochrome P450 2C19 (Homo sapiens, UniProt P33261); assay: Inhibition of recombinant CYP2C19 expressed in baculovirus-infected insect cells using fluorogeinc substrate; format: ADME
How it was run: (§1)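 Recombinant CYP Supersomes premixed with fluorogenic substrate in potassium phosphate buffer and prewarmed 30 min at 37 °C with test substance. Reaction started with NADPH-regenerating system, incubated at 37 °C, then quenched with 80% acetonitrile/20% 0.5 M TRIS-base.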

[5] = target: C-C chemokine receptor type 3 (Homo sapiens, UniProt P51677); assay: Displacement of [125I]eotaxin from human CCR3 expressed in CHO CCR3/2 chimeric cells by scintillation counting; format: cell-based
How it was run: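 Compound 11-point 3-fold dilutions, 40 μM to 0.7 nM final. 125I-Eotaxin at 0.2 nM final. Incubated 3 h at room temperature; nonspecific binding set with 100 nM eotaxin. Duplicates.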

[6] = target: T1, C-C chemokine receptor type 1 (Homo sapiens, UniProt P32246); assay: Antagonist activity at CCR1 in human THP1 cells assessed as inhibition of CK-8beta-induced calcium flux by FLIPR; format: functional, cell-based, THP-1
T1 sequence (P32246 whole entry): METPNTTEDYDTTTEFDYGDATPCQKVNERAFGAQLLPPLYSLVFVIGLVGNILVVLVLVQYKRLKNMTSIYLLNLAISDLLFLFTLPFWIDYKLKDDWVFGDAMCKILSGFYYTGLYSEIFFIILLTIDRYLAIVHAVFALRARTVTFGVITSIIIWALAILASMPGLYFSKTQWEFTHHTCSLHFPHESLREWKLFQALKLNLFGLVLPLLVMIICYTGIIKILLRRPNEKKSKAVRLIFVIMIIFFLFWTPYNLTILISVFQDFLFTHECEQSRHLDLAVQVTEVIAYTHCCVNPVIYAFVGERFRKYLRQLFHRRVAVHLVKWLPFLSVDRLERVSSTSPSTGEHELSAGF

Liver = assay: Stability in mouse liver microsomes assessed as compound remaining; format: ADME, Microsome
[7] = target: T1, C-C chemokine receptor type 1; assay: Displacement of [125I]MIP-1alpha from CCR1 in human THP1 cells; format: cell-based, THP-1
How it was run: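 THP-1 cells, 1 × 105, mixed with WGA PS SPA beads in RPMI 1640 (no phenol red) with 50 mM HEPES, 5 mM MgCl2, 1 mM CaCl2, 0.1% BSA. Compound in 3-fold dilutions, 8 μM to 140 pM final. [125I]-MIP-1α at 0.1 nM final. Incubated 12 h at room temperature, imaged by LEADseeker. Duplicates; IC50 from four-parameter logistic fit after nonspecific correction.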

[8] = Thermodynamic solubility in pH 6.5 potassium phosphate buffer by HPLC method; format: physicochemical; details: read-out: Therm_solubility
How it was run: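 Thermodynamic equilibrium solubility. Compound standard dissolved in methanol, with DMSO added if needed, and mixed 1:1 with 50 mM potassium phosphate pH 6.5. Vortexed, sonicated 30 s, shaken 15−24 h at room temperature, centrifuged. Quantified by HPLC-UV at 210 or 254 nm against a calibration curve.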

[9] = Oral bioavailability life in mouse at 5.2 mg/kg; format: ADME, organism-based; details: in vivo
[10] = Clearance in mouse at 2.5 mg/kg, iv; format: ADME, organism-based; set-up: dose 2.5 mg/kg, route intravenous; details: in vivo
[11] = Volume of distribution at steady state in mouse at 2.5 mg/kg, iv; format: ADME, organism-based; set-up: dose 2.5 mg/kg, route intravenous; details: in vivo, read-out: Vdss
Cytochrome P450 2D6 = Cytochrome P450 2D6 (Homo sapiens, UniProt P10635); assay: Inhibition of recombinant CYP2D6 expressed in baculovirus-infected insect cells using fluorogeinc substrate; format: ADME; how it was run: as §1
[12] = target: T1, C-C chemokine receptor type 1; assay: Antagonist activity at CCR1 in human THP1 cells assessed as inhibition of MIP-1alpha-induced calcium flux by FLIPR; format: functional, cell-based, THP-1
How it was run: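 THP-1 cells loaded with fluo-3 AM and resuspended in assay buffer containing probenecid. Calcium flux was followed on FLIPR after adding MIP-1α at 20 nM. Compound effect was taken as the change in base-to-peak excursion relative to control. Run in duplicate.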

Liver microsomes [13] = assay: Stability in human liver microsomes assessed as compound remaining; format: ADME, Microsome
Chemokine receptor = target: T2, Chemokine receptor (Oryctolagus cuniculus, UniProt Q9MYJ9); assay: Displacement of [125I]MIP-1alpha from CCR1 in rabbit PBMCs incubated for 60 mins
T2 sequence (Q9MYJ9 whole entry): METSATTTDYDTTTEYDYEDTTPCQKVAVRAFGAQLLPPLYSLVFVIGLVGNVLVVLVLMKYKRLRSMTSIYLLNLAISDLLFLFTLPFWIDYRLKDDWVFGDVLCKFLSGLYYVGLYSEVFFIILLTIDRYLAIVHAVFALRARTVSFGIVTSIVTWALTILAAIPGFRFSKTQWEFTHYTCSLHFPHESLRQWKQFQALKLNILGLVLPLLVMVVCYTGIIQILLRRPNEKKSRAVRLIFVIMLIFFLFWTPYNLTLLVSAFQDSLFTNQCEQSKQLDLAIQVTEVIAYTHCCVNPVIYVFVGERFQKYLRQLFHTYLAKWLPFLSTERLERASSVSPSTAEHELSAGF
How it was run: (§2)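 Cross-species binding using human 125I-MIP-1α at 0.08 nM final. Nonspecific binding measured with excess unlabeled ligand. Incubated 60 min at room temperature, washed, air-dried, filters gamma-counted. Cells were the mouse WEHI 274.1 line, rat thioglycollate-elicited peritoneal cells, and rabbit peripheral blood mononuclear cells.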

[14] = Half life in mouse at 2.5 mg/kg, iv; format: ADME, organism-based; set-up: dose 2.5 mg/kg, route intravenous; details: in vivo
[15] = target: T3, C-C chemokine receptor type 1 (Rattus norvegicus, UniProt A6I4C9); assay: Displacement of [125I]MIP-1alpha from CCR1 in rat thioglycolate-elicited peritoneal cells incubated for 60 mins; how it was run: as §2
T3 sequence (A6I4C9 whole entry): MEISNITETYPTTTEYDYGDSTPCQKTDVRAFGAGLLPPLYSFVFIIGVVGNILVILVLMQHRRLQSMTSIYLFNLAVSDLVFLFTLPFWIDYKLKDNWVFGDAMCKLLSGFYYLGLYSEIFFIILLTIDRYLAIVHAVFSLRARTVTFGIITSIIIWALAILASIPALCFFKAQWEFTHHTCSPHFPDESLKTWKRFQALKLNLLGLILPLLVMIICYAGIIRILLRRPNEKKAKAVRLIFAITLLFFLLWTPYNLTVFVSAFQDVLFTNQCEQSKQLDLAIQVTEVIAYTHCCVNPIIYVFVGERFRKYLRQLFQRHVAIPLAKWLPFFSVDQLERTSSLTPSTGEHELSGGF

Cytochrome P450 3A4 = Cytochrome P450 3A4 (Homo sapiens, UniProt P08684); assay: Inhibition of recombinant CYP3A4 expressed in baculovirus-infected insect cells using fluorogeinc substrate; format: ADME; how it was run: as §1
[16] = AUC in mouse at 5.2 mg/kg, po; format: ADME, organism-based; set-up: dose 5.2 mg/kg, route oral; details: plasma
[17] = AUC in mouse at 2.5 mg/kg, iv; format: ADME, organism-based; set-up: dose 2.5 mg/kg, route intravenous; details: plasma
Liver microsomes [18] = assay: Stability in rat liver microsomes assessed as compound remaining; format: ADME, Microsome
[19] = Cmax in mouse at 5.2 mg/kg, po; format: ADME, organism-based; set-up: dose 5.2 mg/kg, route oral; details: in vivo
[20] = target: T4, C-C chemokine receptor type 1 (Mus musculus, UniProt P51675); assay: Displacement of [125I]MIP-1alpha from CCR1 in mouse WEHI 274.1 cells incubated for 60 mins; format: cell-based; how it was run: as §2
T4 sequence (P51675 whole entry): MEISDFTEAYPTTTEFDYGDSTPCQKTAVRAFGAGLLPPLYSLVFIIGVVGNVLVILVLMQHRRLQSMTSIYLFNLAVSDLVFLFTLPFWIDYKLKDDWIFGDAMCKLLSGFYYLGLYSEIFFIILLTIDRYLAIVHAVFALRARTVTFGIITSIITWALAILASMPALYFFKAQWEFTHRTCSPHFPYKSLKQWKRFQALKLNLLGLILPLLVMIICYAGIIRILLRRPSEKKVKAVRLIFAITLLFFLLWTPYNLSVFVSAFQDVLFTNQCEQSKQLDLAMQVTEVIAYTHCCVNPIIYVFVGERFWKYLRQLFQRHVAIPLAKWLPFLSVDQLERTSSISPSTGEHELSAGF

Cytochrome P450 2C9 = Cytochrome P450 2C9 (Homo sapiens, UniProt P11712); assay: Inhibition of recombinant CYP2C9 expressed in baculovirus-infected insect cells using fluorogeinc substrate; format: ADME; how it was run: as §1
Cytochrome P450 2C9, sequence (P11712 whole entry): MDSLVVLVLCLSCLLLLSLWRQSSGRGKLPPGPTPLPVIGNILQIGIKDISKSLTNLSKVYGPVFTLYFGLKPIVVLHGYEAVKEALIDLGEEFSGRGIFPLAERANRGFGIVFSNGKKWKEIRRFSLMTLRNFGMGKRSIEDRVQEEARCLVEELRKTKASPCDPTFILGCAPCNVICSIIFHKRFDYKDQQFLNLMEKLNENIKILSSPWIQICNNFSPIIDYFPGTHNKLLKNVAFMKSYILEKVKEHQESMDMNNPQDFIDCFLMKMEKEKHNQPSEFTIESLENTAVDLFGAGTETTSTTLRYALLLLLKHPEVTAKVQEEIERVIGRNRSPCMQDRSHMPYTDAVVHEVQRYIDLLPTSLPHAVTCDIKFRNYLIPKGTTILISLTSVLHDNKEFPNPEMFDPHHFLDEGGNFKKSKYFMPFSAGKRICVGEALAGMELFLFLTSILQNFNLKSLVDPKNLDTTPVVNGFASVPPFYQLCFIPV

Cytochrome P450 2C19, sequence (P33261 whole entry): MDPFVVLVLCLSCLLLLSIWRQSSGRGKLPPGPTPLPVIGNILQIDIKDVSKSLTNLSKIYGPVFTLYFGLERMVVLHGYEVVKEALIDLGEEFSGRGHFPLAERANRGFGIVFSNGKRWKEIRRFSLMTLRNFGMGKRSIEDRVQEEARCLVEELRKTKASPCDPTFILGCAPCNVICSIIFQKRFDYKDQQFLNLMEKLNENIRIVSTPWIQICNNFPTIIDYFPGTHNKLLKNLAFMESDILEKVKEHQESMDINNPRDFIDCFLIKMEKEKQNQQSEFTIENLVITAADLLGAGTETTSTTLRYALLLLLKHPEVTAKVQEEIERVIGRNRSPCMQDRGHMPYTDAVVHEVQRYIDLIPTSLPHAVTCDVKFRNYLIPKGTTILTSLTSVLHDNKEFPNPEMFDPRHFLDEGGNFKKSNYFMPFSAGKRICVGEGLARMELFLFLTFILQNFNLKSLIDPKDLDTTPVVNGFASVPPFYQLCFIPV
C-C chemokine receptor type 5, sequence (P51681 whole entry): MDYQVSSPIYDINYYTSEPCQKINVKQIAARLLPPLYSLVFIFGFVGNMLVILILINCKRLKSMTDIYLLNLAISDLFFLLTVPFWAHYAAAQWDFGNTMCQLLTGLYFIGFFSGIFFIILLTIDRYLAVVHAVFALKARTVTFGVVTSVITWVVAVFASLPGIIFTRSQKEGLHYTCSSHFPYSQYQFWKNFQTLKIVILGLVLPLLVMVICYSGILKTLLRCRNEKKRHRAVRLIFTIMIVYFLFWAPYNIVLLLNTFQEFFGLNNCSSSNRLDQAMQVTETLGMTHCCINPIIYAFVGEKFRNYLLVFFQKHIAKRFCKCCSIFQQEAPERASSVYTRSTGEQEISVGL
Cytochrome P450 2D6, sequence (P10635 whole entry): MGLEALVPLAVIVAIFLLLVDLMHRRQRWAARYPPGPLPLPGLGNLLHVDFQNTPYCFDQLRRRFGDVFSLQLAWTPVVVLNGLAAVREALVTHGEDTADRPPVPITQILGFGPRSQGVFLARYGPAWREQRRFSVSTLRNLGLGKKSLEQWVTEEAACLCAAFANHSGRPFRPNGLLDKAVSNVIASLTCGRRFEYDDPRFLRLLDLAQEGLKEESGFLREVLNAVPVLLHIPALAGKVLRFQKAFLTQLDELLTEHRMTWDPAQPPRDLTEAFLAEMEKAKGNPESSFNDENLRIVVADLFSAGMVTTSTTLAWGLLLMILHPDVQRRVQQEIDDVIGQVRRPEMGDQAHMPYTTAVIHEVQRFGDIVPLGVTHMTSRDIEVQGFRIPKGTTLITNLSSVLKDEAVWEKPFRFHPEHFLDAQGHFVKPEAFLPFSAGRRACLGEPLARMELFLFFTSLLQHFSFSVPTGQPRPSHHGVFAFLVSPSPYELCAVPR
Voltage-gated inwardly rectifying potassium channel KCNH2, sequence (Q12809 whole entry): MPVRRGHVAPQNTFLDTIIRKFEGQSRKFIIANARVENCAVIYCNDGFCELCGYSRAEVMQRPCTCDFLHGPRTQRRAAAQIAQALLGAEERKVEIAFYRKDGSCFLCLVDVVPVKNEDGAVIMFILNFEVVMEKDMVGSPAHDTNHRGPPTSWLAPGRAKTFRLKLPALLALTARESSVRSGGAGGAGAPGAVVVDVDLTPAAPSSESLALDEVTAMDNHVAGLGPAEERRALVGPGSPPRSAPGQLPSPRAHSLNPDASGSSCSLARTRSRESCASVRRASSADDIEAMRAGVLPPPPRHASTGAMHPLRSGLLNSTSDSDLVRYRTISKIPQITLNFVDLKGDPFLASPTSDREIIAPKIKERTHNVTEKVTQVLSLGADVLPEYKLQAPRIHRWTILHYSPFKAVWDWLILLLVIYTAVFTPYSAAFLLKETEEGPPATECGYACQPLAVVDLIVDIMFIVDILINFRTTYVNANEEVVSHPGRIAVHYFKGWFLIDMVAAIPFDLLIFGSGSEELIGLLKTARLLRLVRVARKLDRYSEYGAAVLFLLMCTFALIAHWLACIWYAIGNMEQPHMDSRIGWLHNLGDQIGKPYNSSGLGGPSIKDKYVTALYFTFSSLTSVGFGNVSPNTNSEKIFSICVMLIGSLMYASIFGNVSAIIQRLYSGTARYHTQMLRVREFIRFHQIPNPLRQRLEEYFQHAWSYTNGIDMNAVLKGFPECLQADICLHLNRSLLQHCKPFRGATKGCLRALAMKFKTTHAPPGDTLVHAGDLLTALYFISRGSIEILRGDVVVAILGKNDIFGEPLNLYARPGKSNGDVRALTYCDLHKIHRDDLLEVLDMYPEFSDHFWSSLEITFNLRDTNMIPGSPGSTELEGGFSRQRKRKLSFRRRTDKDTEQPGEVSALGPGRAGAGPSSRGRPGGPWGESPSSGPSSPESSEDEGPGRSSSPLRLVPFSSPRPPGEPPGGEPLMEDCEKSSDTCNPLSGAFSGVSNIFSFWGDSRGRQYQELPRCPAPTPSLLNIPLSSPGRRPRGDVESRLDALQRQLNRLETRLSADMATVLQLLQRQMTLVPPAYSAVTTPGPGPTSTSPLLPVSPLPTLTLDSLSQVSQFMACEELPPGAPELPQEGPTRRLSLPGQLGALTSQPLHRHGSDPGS
Cytochrome P450 3A4, sequence (P08684 whole entry): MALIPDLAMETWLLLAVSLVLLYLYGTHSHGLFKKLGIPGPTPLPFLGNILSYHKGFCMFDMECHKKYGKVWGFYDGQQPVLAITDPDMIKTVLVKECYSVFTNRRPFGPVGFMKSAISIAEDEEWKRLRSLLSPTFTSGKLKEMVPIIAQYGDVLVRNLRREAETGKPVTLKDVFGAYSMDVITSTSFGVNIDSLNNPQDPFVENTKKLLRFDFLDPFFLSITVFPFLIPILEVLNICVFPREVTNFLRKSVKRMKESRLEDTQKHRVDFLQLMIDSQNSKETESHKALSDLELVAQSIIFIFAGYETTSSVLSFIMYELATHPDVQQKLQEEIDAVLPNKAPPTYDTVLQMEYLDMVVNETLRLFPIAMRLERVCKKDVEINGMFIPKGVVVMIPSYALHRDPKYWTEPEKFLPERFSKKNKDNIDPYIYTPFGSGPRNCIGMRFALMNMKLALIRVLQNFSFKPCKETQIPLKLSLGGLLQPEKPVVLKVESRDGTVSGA
C-C chemokine receptor type 2, sequence (P41597 whole entry): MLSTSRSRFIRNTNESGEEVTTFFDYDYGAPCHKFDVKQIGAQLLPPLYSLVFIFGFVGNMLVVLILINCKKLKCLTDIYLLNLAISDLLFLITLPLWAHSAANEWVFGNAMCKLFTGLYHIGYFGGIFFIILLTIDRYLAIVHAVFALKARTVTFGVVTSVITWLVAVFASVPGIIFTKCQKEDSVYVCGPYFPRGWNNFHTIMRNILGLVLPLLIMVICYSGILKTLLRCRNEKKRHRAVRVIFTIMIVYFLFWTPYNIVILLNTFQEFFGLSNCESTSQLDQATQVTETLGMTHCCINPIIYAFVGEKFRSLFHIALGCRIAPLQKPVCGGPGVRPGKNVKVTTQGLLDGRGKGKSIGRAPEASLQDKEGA
C-C chemokine receptor type 3, sequence (P51677 whole entry, looked up): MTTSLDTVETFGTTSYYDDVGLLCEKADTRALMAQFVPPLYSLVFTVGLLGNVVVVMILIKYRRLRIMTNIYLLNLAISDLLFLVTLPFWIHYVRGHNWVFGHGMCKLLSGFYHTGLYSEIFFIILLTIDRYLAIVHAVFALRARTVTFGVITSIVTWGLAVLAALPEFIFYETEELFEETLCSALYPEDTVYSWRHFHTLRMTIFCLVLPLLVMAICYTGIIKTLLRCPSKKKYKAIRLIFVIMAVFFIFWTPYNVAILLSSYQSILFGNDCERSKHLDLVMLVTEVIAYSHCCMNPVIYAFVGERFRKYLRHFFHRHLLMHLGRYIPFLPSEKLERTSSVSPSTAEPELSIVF

CC(C)[C@@H](NC(=O)c1ccccc1)C(=O)N1CCC(c2ccc(Cl)cc2)CC1
half-life [1]: 5.2 h | IC50 [2]: 7 µM | IC50 [3]: > 20 µM | IC50 [4]: > 20 µM | IC50 (Cytochrome P450 2C19): > 40 µM | IC50 [5]: > 30 µM | IC50 [6]: 0.085 µM | Stability (Liver): 73% | IC50 [7]: 0.028 µM | solubility thermodynamic [8]: 1 µg/mL (≈ 2.51 µM) | bioavailability [9]: 52% | clearance [10]: 12.5 mL/min/kg | Vd [11]: 4.8 L/kg | IC50 (Cytochrome P450 2D6): > 40 µM | IC50 [12]: 0.015 µM | Stability (Liver microsomes [13]): 100% | IC50 (Chemokine receptor): 0.55 µM | half-life [14]: 6.9 h | IC50 [15]: > 30 µM | IC50 (Cytochrome P450 3A4): > 40 µM | AUC [16]: 6.6 µM·h | AUC [17]: 5.9 µM·h | Stability (Liver microsomes [18]): 83% | Cmax [19]: 3.1 µM | IC50 [20]: > 25 µM | IC50 (Cytochrome P450 2C9): > 40 µM
